According to ChEMBL document CHEMBL2169879, “Design and synthesis of inhibitors of Plasmodium falciparum N-myristoyltransferase, a promising target for antimalarial drug discovery” (J Med Chem, 2012):
One block for each compound: values may come before it.

Tests used:
[1] = target: T1, Glycylpeptide N-tetradecanoyltransferase (Plasmodium falciparum (isolate 3D7), UniProt Q8ILW6); assay: Inhibition of Plasmodium falciparum N-myristoyltransferase using [3H]-myristoyl-CoA and GLYVSRLFNRLFQKK(Biotin)-NH2 as substrate after 30 mins scintillation proximity assay
T1 sequence (Q8ILW6 whole entry): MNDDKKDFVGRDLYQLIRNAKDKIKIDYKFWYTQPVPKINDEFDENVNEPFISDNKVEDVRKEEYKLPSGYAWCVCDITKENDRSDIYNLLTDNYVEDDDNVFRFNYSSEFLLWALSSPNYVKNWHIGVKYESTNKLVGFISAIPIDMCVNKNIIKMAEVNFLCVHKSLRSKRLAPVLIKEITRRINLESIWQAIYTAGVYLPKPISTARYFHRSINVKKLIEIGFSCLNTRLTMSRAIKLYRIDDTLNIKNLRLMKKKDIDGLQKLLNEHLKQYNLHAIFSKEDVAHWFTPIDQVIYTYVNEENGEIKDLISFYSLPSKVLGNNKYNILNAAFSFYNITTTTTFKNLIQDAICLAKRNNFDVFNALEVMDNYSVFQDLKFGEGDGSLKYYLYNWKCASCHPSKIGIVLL

[2] = Selectivity index, ratio of IC50 for human N-myristoyltransferase to IC50 for Plasmodium falciparum N-myristoyltransferase
How it was run: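 Buffer was 30 mM Tris pH 7.4 with 4% DMSO; 30 min at 37 °C. Reaction stopped with streptavidin beads at pH 4. […] Ratio is IC50(HsNMT1)/IC50(PfNMT).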

Plasmodium falciparum = assay: Antiplasmodial activity against trophozoite-stage of Plasmodium falciparum 3D7 after 48 hrs by FACS analysis; assay type: functional, organism-based; conditions: 3D7, 48 h
How it was run: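 Synchronous late-trophozoite 3D7 cultures at 1% parasitemia and 2% hematocrit with 0.5% DMSO, exposed to inhibitor from 10 μM down to 0.31 μM for a 48 h cycle at 37 °C. Aliquots stained with diluted hydroethidine for 20 min at 37 °C, then parasitemia read by flow cytometry. Untreated parasites and uninfected RBCs served as controls. EC50 from nonlinear regression, triplicate wells.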

[3] = target: Glycylpeptide N-tetradecanoyltransferase 1 (Homo sapiens, UniProt P30419, Y296A); assay: Inhibition of human N-myristoyltransferase Y296A mutant using [3H]-myristoyl-CoA and GLYVSRLFNRLFQKK(Biotin)-NH2 as substrate after 30 mins scintillation proximity assay
Chain of Glycylpeptide N-tetradecanoyltransferase 1 (Homo sapiens, UniProt P30419, Y296A) (P30419 whole entry Y296A): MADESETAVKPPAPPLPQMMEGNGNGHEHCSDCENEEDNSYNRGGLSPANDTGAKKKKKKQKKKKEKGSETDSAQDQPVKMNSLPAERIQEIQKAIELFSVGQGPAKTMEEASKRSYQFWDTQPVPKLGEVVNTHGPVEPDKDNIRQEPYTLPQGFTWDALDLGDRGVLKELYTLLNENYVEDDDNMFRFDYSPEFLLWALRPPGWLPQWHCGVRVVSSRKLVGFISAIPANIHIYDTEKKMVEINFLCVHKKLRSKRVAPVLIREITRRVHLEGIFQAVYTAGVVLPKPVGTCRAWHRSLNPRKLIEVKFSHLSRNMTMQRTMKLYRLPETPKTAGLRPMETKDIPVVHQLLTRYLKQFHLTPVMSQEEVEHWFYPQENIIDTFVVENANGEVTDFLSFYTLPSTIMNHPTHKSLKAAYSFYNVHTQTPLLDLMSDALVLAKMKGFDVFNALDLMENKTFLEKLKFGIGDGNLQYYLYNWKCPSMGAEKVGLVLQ

[4] = target: Glycylpeptide N-tetradecanoyltransferase (Plasmodium vivax (strain Salvador I), UniProt A5K1A2, Y211A); assay: Inhibition of Plasmodium vivax […] N-myristoyltransferase Y211A mutant using [3H]-myristoyl-CoA and GLYVSRLFNRLFQKK(Biotin)-NH2 as substrate after 30 mins scintillation proximity assay
Chain of Glycylpeptide N-tetradecanoyltransferase (Plasmodium vivax (strain Salvador I), UniProt A5K1A2, Y211A) (A5K1A2 whole entry Y211A): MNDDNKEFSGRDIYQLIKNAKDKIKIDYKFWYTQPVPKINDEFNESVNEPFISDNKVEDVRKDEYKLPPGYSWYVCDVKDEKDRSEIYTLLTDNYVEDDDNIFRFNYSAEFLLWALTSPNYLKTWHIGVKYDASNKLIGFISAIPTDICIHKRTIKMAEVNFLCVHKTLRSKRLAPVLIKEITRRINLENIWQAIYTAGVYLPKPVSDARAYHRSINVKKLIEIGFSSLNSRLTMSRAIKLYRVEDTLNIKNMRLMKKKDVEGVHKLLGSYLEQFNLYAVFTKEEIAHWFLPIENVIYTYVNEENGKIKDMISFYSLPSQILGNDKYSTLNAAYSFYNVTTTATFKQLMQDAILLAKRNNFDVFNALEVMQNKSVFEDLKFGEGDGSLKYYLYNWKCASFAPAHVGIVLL
How it was run: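 Purified NMT per 100 µL well: PfNMT 9.4 ng, PvNMT 4.8 ng, PvNMT Y211A 19.2 ng. Each well also held 62.5 nM [3H]-myristoyl-CoA and 500 nM biotinylated peptide in pH 7.4 Tris buffer with 4% DMSO. Incubation ran 30 min at 37°C. Reactions were stopped with streptavidin beads at pH 4 and counted after overnight settling. Inhibitor ranged 500 µM–2 nM. IC50 came from nonlinear regression, in duplicate.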

[5] = target: T2, Glycylpeptide N-tetradecanoyltransferase 1 (Homo sapiens, UniProt P30419); assay: Inhibition of human N-myristoyltransferase using [3H]-myristoyl-CoA and GLYVSRLFNRLFQKK(Biotin)-NH2 as substrate after 30 mins scintillation proximity assay
T2 sequence (P30419 whole entry): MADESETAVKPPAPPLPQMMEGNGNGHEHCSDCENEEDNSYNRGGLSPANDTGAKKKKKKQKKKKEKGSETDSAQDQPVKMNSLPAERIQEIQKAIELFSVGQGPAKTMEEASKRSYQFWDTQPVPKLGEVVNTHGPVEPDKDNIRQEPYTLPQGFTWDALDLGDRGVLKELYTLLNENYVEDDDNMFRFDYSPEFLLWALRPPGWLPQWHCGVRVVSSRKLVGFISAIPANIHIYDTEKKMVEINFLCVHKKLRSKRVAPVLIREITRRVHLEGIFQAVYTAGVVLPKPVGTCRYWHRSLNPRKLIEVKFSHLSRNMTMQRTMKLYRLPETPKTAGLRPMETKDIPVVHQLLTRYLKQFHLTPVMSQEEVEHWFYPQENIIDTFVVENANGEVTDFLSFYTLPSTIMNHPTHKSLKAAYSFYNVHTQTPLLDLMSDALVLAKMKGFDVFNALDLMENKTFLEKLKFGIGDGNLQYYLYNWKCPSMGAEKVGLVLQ

[6] = Inhibition of Plasmodium vivax wild type N-myristoyltransferase using [3H]-myristoyl-CoA and GLYVSRLFNRLFQKK(Biotin)-NH2 as substrate after 30 mins scintillation proximity assay

Compound: Cc1c(C(=O)OCC2CCCCC2)oc2cccc(OC3CCNCC3)c12
IC50 [1]: 9.7 µM

Compound: Cc1c(C(=O)c2ccccc2)oc2cccc(OC3CCNCC3)c12
Ratio IC50 [2]: > 5 | EC50 (Plasmodium falciparum): 5.3 µM | IC50 [1]: 22 µM

Compound: Cc1c(/C=C/c2ccccc2)oc2cccc(OC3CCNCC3)c12
Ratio IC50 [2]: > 10 | IC50 [1]: 26.1 µM

Compound: Cc1c(COc2ccccc2)oc2cccc(OC3CCNCC3)c12
Ratio IC50 [2]: > 16 | IC50 [1]: 6.6 µM

Compound: Cc1c(C(=O)OCCc2ccccc2)oc2cccc(OC3CCNCC3)c12
IC50 [1]: 4.1 µM

Compound: c1ccc(CSc2cc3c(OC4CCNCC4)cccc3o2)cc1
IC50 [1]: 38.2 µM

Compound: COc1cccc(COC(=O)c2oc3cccc(OC4CCNCC4)c3c2C)c1
IC50 [3]: 10 µM | IC50 [4]: 2.7 µM | IC50 [5]: 45 µM

Ratio IC50 [2]: 28 | EC50 (Plasmodium falciparum): 2.4 µM
Compound: Cc1c(C(=O)NCc2cccc3ccccc23)oc2cccc(OC3CCNCC3)c12

Compound: Cc1c(C(=O)Nc2ccccc2)oc2cccc(OC3CCNCC3)c12
Ratio IC50 [2]: > 10 | EC50 (Plasmodium falciparum): 5.3 µM | IC50 [1]: 28.8 µM

IC50 [1]: > 200 µM
Compound: O=S(=O)(Cc1ccccc1)c1cc2c(OC3CCNCC3)cccc2o1

Compound: Cc1c(C(=O)OCc2ccccc2)oc2cccc(OC3CCNCC3)c12
Ratio IC50 [2]: > 400 | EC50 (Plasmodium falciparum): 1.2 µM | IC50 [5]: > 100 µM | IC50 [1]: 0.27 µM

Ratio IC50 [2]: > 20 | EC50 (Plasmodium falciparum): 4 µM
Compound: Cc1c(C(=O)CCc2ccccc2)oc2cccc(OC3CCNCC3)c12

Compound: CCOC(=O)c1oc2cccc(OCCCNCc3cccnc3)c2c1C
IC50 [5]: > 1000 µM | IC50 [1]: 51 µM

IC50 [1]: > 100 µM
Compound: Cc1c(C(=O)NC2CCCCC2)oc2cccc(OC3CCNCC3)c12

IC50 [1]: > 200 µM
Compound: Cc1c(C(=O)NC(C)C)oc2cccc(OC3CCNCC3)c12

Compound: CCOC(=O)c1oc2cccc(OC3CCNCC3)c2c1C
EC50 (Plasmodium falciparum): 15 µM | IC50 [5]: > 200 µM | IC50 [1]: 16.5 µM

Compound: Cc1c(COCc2ccccc2)oc2cccc(OC3CCNCC3)c12
Ratio IC50 [2]: 14 | EC50 (Plasmodium falciparum): 4.5 µM | IC50 [1]: 7.1 µM

Compound: Cc1c(C(=O)OCc2cccc3ccccc23)oc2cccc(OC3CCNCC3)c12
IC50 [1]: 1.4 µM

Compound: Cc1c(-c2nc(Cc3ccccc3)no2)oc2cccc(OC3CCNCC3)c12
IC50 [4]: 16.6 µM | IC50 [6]: 6.2 µM | EC50 (Plasmodium falciparum): 2.1 µM

Compound: Cc1c(C(=O)NCc2ccccc2)oc2cccc(OC3CCNCC3)c12
IC50 [1]: 13 µM

Compound: Cc1c(-c2nc(-c3ccccc3)no2)oc2cccc(OC3CCNCC3)c12
Ratio IC50 [2]: > 12 | IC50 [1]: 17.9 µM

Compound: Cc1c(C(=O)Oc2ccccc2)oc2cccc(OC3CCNCC3)c12
Ratio IC50 [2]: > 20 | EC50 (Plasmodium falciparum): 10 µM | IC50 [1]: 24.4 µM

Compound: Cc1c(/C=C\c2ccccc2)oc2cccc(OC3CCNCC3)c12
IC50 [1]: 72 µM

Compound: Cc1c(C(=O)OCCCc2ccccc2)oc2cccc(OC3CCNCC3)c12
IC50 [1]: 36.2 µM

Compound: CCCCc1c(C)nc2ccc(OC)cc2c1SCCC#N
IC50 [4]: 150 µM | IC50 [6]: 32.7 µM

Compound: Cc1c(C(=O)/C=C/c2ccccc2)oc2cccc(OC3CCNCC3)c12
Ratio IC50 [2]: 14 | EC50 (Plasmodium falciparum): 2.5 µM | IC50 [1]: 3.5 µM

Compound: Cc1c(CCc2ccccc2)oc2cccc(OC3CCNCC3)c12
IC50 [1]: 131 µM
